Values after ≈ are worked out from the molar mass of the structure shown. Read-outs that look alike come from different tables or passages of the source. Ends that are not written are not given here.
What was measured:
[1] = tested on: Escherichia coli E423‐17; test: Broth microdilution MIC, E. coli E423-17; assay type: cell-based; conditions: TSB, 37 °C, 18–20 h
Outline: (§1)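 Log-phase cultures (OD600 ≈ 0.5) grown in tryptic soy broth were diluted to 0.001 OD and added to serially diluted test compound. Peptide stocks were freshly made in autoclaved water and quantitated by UV. Plates were incubated at 37 °C for 18–20 h and read at 630 nm for growth.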

[2] = tested on: Pseudomonas aeruginosa E411‐17; test: Broth microdilution MIC, P. aeruginosa E411-17; assay type: cell-based; conditions: TSB, 37 °C, 18–20 h
Outline: as §1

[3] = tested on: Klebsiella pneumoniae E406‐17; test: Broth microdilution MIC, K. pneumoniae E406-17; assay type: cell-based; conditions: TSB, 37 °C, 18–20 h
Outline: as §1

[4] = tested on: Staphylococcus aureus USA300 LAC; test: Broth microdilution MIC, S. aureus USA300 LAC; assay type: cell-based; conditions: for Antibacterial minimal inhibitory concentration, Staphylococcus aureus USA300 LAC: broth microdilution, 37 °C, 18–20 h, read at 630 nm; for MIC: Staphylococcus aureus; for MIC, S. aureus clinical strain USA300: Table 5, broth microdilution
Outline: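 Broth microdilution was run in tryptic soy broth. Log-phase USA300 LAC (OD600 ≈ 0.5) was diluted to 0.001 OD over serially diluted test compound, incubated 18–20 h at 37 °C and read at 630 nm. For medium effects the broth was adjusted to pH 5.5, 6.8, 7.4 or 8.0, brought to 100 mM NaCl, or supplemented with 1, 5 or 10% human serum.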

[5] = tested on: Acinetobacter baumannii B28‐16; test: Broth microdilution MIC, A. baumannii B28-16; assay type: cell-based; conditions: TSB, 37 °C, 18–20 h
Outline: as §1

[6] = tested on: Staphylococcus epidermidis 1457; test: Broth microdilution MIC, S. epidermidis 1457; assay type: cell-based; conditions: TSB, 37 °C, 18–20 h
Outline: as §1

[7] = tested on: Gram‐positive and Gram‐negative bacteria; conditions: G+ = Gram‐positive bacteria; cited from earlier work
[8] = tested on: Gram‐positive pathogens (S. aureus, Enterococcus faecalis, Streptococcus spp., Bacillus anthracis, Clostridioides difficile, Propionibacterium acnes, Mycobacter); conditions: cited from earlier work
[9] = tested on: S. aureus USA300 membranes; test: Membrane permeabilization; assay type: cell-based, Staphylococcus aureus; conditions: in PBS, 4 × MIC (YZ103 16 μM, YZ105 4 μM, nafcillin 2 μM, linezolid 16 μM, LL‐37 16 μM), 20 μM propidium iodide, 37 °C
[10] = tested on: Nafcillin‐resistant S. aureus USA300; test: Antibacterial assay, nafcillin-resistant S. aureus USA300; assay type: cell-based, Staphylococcus aureus
Outline: as §1

[11] = tested on: S. aureus USA300; test: Killing kinetics of exponential bacteria; assay type: cell-based, Staphylococcus aureus; conditions: 4 × MIC (YZ105 4 uM, nafcillin 2 μM, linezolid 16 μM), 2 h, exponential phase bacteria, colony counting
[12] = tested on: S. aureus USA300 membrane potential; test: Membrane depolarization; assay type: cell-based, Staphylococcus aureus; conditions: DiBAC4(3) 500 nM; YZ105 8 μM, nafcillin 4 μM, linezolid 32 μM; Triton X‐100 positive control
Outline: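 USA300 was grown in TSB to exponential phase, washed twice with PBS, and resuspended in PBS with 25 mM glucose (15 min, 37 °C). DiBAC4(3) was added to 500 nM. Baseline fluorescence (ex 485/em 520 nm) was read for 20 min. Test compound was then added and reading continued for 40 min, with Triton X-100 as positive control.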

[13] = tested on: S. aureus USA300 LAC biofilms; test: Effect on 24 h preformed biofilms; assay type: cell-based, Staphylococcus aureus
Outline: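 Biofilms were formed for 24 h at 37 °C from exponential-phase USA300 LAC. After PBS washes they were exposed to test compound in fresh TSB for 24 h at 37 °C. Following further washes, viable cells were measured by XTT (2 h, 37 °C, A450, blank of medium plus XTT). Results are given as % growth relative to untreated (100%), with water-treated and uninoculated controls; mean ± SD, p < 0.05.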

[14] = tested on: S. aureus USA200; test: Antibacterial assay, S. aureus clinical strain USA200; assay type: cell-based, Staphylococcus aureus; conditions: broth microdilution, TSB
Outline: as §1

[15] = tested on: S. aureus USA400; test: Antibacterial assay, S. aureus clinical strain USA400; assay type: cell-based, Staphylococcus aureus; conditions: broth microdilution, TSB
Outline: as §1

[16] = tested on: S. aureus Newman; test: Antibacterial assay, S. aureus clinical strain Newman; assay type: cell-based, Staphylococcus aureus; conditions: broth microdilution, TSB
Outline: as §1

[17] = tested on: S. aureus Mu50; test: Antibacterial assay, S. aureus clinical strain Mu50; assay type: cell-based, Staphylococcus aureus; conditions: broth microdilution, TSB
Outline: as §1

[18] = USA300, pH 5.5, read-out: MIC against S. aureus USA300, pH 5.5
[19] = USA300, pH 6.8, read-out: MIC against S. aureus USA300, pH 6.8
[20] = USA300, pH 7.4, read-out: MIC against S. aureus USA300, pH 7.4
[21] = USA300, pH 8, read-out: MIC against S. aureus USA300, pH 8
[22] = USA300, read-out: MIC against S. aureus USA300, 100 mM NaCl

CC[C@H](C)[C@H](NC(=O)[C@H](CCCNC(=N)N)NC(=O)[C@H](C)NC(=O)[C@@H](NC(=O)[C@H](CO)NC(=O)[C@@H](NC(=O)[C@@H](NC(=O)[C@H](CCC(N)=O)NC(=O)[C@H](CO)NC(=O)[C@@H](NC(=O)[C@@H](N)Cc1ccccc1)[C@@H](C)CC)[C@@H](C)CC)[C@@H](C)CC)[C@@H](C)O)C(=O)N[C@@H](CC(C)C)C(=O)N[C@@H](CC(C)C)C(N)=O [YZ104]
Antibacterial minimal inhibitory concentration, Escherichia coli E423‐17 [1]: >16 µM | Antibacterial minimal inhibitory concentration, Pseudomonas aeruginosa E411‐17 [2]: >16 µM | Antibacterial minimal inhibitory concentration, Klebsiella pneumoniae E406‐17 [3]: >16 µM | Antibacterial minimal inhibitory concentration, Staphylococcus aureus USA300 LAC ([4]; TSB): >16 µM | Antibacterial minimal inhibitory concentration, Acinetobacter baumannii B28‐16 [5]: >16 µM | Antibacterial minimal inhibitory concentration, Staphylococcus epidermidis 1457 [6]: >16 µM

FLSKILSTLRILL-NH2 [YZ106]
Antibacterial minimal inhibitory concentration, Escherichia coli E423‐17 [1]: 8 to 16 µM | Antibacterial minimal inhibitory concentration, Pseudomonas aeruginosa E411‐17 [2]: >16 µM | Antibacterial minimal inhibitory concentration, Klebsiella pneumoniae E406‐17 [3]: >16 µM | Antibacterial minimal inhibitory concentration, Staphylococcus aureus USA300 LAC ([4]; TSB): 2 µM | Antibacterial minimal inhibitory concentration, Acinetobacter baumannii B28‐16 [5]: 8 µM | Antibacterial minimal inhibitory concentration, Staphylococcus epidermidis 1457 [6]: 1 to 2 µM

teixobactin
Activity spectrum [7]: Mainly G+ | MIC [8]: 5 to 250 ng/mL

LL‐37: human cathelicidin LL‐37 (LLGDFFRKSKEKIGKEFKRIVQRIKDFLRNLVPRTES; Antibacterial peptide LL-37; UniProt P49913 134-170, looked up)
Membrane permeabilization (propidium iodide fluorescence) [9]: steady increase in fluorescence with time

FLSKILSTLRILF-NH2 [YZ107]
Antibacterial minimal inhibitory concentration, Escherichia coli E423‐17 [1]: 8 µM | Antibacterial minimal inhibitory concentration, Pseudomonas aeruginosa E411‐17 [2]: 8 to 16 µM | Antibacterial minimal inhibitory concentration, Klebsiella pneumoniae E406‐17 [3]: >16 µM | Antibacterial minimal inhibitory concentration, Staphylococcus aureus USA300 LAC ([4]; TSB): 2 µM | Antibacterial minimal inhibitory concentration, Acinetobacter baumannii B28‐16 [5]: 4 to 8 µM | Antibacterial minimal inhibitory concentration, Staphylococcus epidermidis 1457 [6]: 2 µM

CCOc1ccc2ccccc2c1C(=O)N[C@@H]1C(=O)N2[C@@H]1SC(C)(C)[C@@H]2C(=O)O [Nafcillin, nafcillin, reference compound]
MIC ([10]; Staphylococcus aureus, USA300, read-out: MIC, Nafcillin‐resistant USA300): 1020 µM (≈ 424 µg/mL) | Reduction of MRSA counts (CFU) in killing kinetics [11]: barely reduced bacterial burden | Membrane depolarization [12]: neither nafcillin nor linezolid was able to | MIC [4, 18]: 0.5 µM (≈ 0.207 µg/mL) | MIC [4, 19]: 1 µM (≈ 0.414 µg/mL) | MIC [4, 20]: 0.5 to 1 µM (≈ 0.207 to 0.414 µg/mL) | MIC [4, 21]: 1 µM (≈ 0.414 µg/mL) | MIC [4, 22]: 1 to 2 µM (≈ 0.414 to 0.829 µg/mL) | Increase of MIC values by serum ([4]; TSB with human serum compared with normal TSB): 4–8 fold | Membrane permeabilization (propidium iodide fluorescence) [9]: neither nafcillin nor linezolid permeabilized the membranes | Effect on 24 h preformed biofilms ([13]; 24 h treatment in TSB, live cells by XTT at 450 nm, relative to untreated (100%)): did not display a clear effect

FLSQILSTLRILL-NH2 [YZ105]
MIC, Nafcillin‐resistant USA300 ([10]; broth microdilution, TSB): 2 µM | MIC, S. aureus clinical strain USA200 [14]: 1 µM | Antibacterial minimal inhibitory concentration, Escherichia coli E423‐17 [1]: >16 µM | Antibacterial minimal inhibitory concentration, Pseudomonas aeruginosa E411‐17 [2]: >16 µM | MIC, S. aureus clinical strain USA400 [15]: 1 µM | Antibacterial minimal inhibitory concentration, Klebsiella pneumoniae E406‐17 [3]: >16 µM | MIC, S. aureus clinical strain Newman [16]: 2 µM | MIC, S. aureus clinical strain Mu 50 [17]: 2 µM | MIC against S. aureus USA300, pH 5.5 ([4]; TSB adjusted to pH 5.5): 4–8 μM | MIC against S. aureus USA300, pH 6.8 ([4]; TSB adjusted to pH 6.8): 2 μM | MIC against S. aureus USA300, pH 8 ([4]; TSB adjusted to pH 8.0): <0.5 μM | MIC against S. aureus USA300, 100 mM NaCl ([4]; TSB with 100 mM NaCl added): 2 µM | MIC against S. aureus USA300, 1% serum ([4]; TSB with 1% human serum): 2 µM | MIC against S. aureus USA300, 5% serum ([4]; TSB with 5% human serum): 8 µM | MIC against S. aureus USA300, 10% serum ([4]; TSB with 10% human serum): 8 to 16 µM | MIC against S. aureus USA300, pH 7.4 ([4]; TSB, pH 7.4 (normal condition)): 1–2 μM | MIC, S. aureus clinical strain USA300 ([4]; TSB): 1 µM | Antibacterial minimal inhibitory concentration, Staphylococcus aureus USA300 LAC ([4]; TSB): 1 µM | Antibacterial minimal inhibitory concentration, Acinetobacter baumannii B28‐16 [5]: >16 µM | Antibacterial minimal inhibitory concentration, Staphylococcus epidermidis 1457 [6]: 1 µM

CC(=O)NC[C@H]1CN(c2ccc(N3CCOCC3)c(F)c2)C(=O)O1 [Linezolid, linezolid, reference compound]
Reduction of MRSA counts (CFU) in killing kinetics [11]: 1 log | Membrane depolarization [12]: neither nafcillin nor linezolid was able to | MIC [4, 18]: 4 µM (≈ 1.35 µg/mL) | MIC [4, 19]: 4 µM (≈ 1.35 µg/mL) | MIC [4, 20]: 4 µM (≈ 1.35 µg/mL) | MIC [4, 21]: 4 to 8 µM (≈ 1.35 to 2.7 µg/mL) | MIC [4, 22]: 4 µM (≈ 1.35 µg/mL) | Membrane permeabilization (propidium iodide fluorescence) [9]: neither nafcillin nor linezolid permeabilized the membranes | Effect on 24 h preformed biofilms in combination ([13]; in the presence of 2 μM YZ105, XTT): became more effective

CC[C@H](C)[C@H](NC(=O)[C@H](CCCNC(=N)N)NC(=O)[C@H](C)NC(=O)[C@@H](NC(=O)[C@H](CO)NC(=O)[C@@H](NC(=O)[C@@H](NC(=O)[C@H](CCC(N)=O)NC(=O)[C@H](CO)NC(=O)[C@@H](NC(=O)[C@@H](N)Cc1ccccc1)[C@@H](C)CC)[C@@H](C)CC)[C@@H](C)CC)[C@@H](C)O)C(N)=O [YZ103]
MIC, S. aureus clinical strain USA200 [14]: >32 µM | Antibacterial minimal inhibitory concentration, Escherichia coli E423‐17 [1]: >16 µM | Antibacterial minimal inhibitory concentration, Pseudomonas aeruginosa E411‐17 [2]: >16 µM | MIC, S. aureus clinical strain USA400 [15]: >32 µM | Antibacterial minimal inhibitory concentration, Klebsiella pneumoniae E406‐17 [3]: >16 µM | MIC, S. aureus clinical strain Newman [16]: >32 µM | MIC, S. aureus clinical strain Mu 50 [17]: >32 µM | MIC, S. aureus clinical strain USA300 ([4]; TSB): >32 µM | Antibacterial minimal inhibitory concentration, Staphylococcus aureus USA300 LAC ([4]; TSB): >16 µM | Antibacterial minimal inhibitory concentration, Acinetobacter baumannii B28‐16 [5]: >16 µM | Antibacterial minimal inhibitory concentration, Staphylococcus epidermidis 1457 [6]: >16 µM

Source: publication PMC9564113 (Peptide Science (Hoboken, N.j.), 2022)
